Columns and labels:
Assay type in all cases: functional
MDA-MB-435 = experiment: Antiproliferative activity against human MDA-MB-435 cells after 48 hrs by sulforhodamine B assay; conditions: MDA-MB-435, 48 h; for TGI: read-out: pTGI (converted)
Summary of the method: (§1)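 Cells grown in RPMI 1640 with 5% FBS and 2 mM L-glutamine, plated at 5000–40,000 cells/well and preincubated 24 h at 37 °C, 5% CO2. Five drug concentrations (10-fold or ½-log dilutions from DMSO stocks) applied for 48 h. TCA-fixed (final 10% adherent, 16% suspension), SRB-stained, A515 read. Growth versus time-zero and control wells gave GI50, TGI, LC50.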

LOX IMVI = experiment: Antiproliferative activity against human LOXIMVI cells after 48 hrs by sulforhodamine B assay; conditions: for CC50: read-out: pLC50 (the source's name) (converted); for TGI: read-out: pTGI (converted); summary of the method: as §1
NCI-H322M = experiment: Antiproliferative activity against human NCI-H322M cells after 48 hrs by sulforhodamine B assay; conditions: for TGI: read-out: pTGI (converted); summary of the method: as §1
Malme-3M = experiment: Antiproliferative activity against human MALME-3M cells after 48 hrs by sulforhodamine B assay; conditions: for TGI: read-out: pTGI (converted); summary of the method: as §1
SF-295 = experiment: Antiproliferative activity against human SF295 cells after 48 hrs by sulforhodamine B assay; conditions: SF-295, 48 h; for TGI: read-out: pTGI (converted); summary of the method: as §1
NCI/ADR-RES = experiment: Antiproliferative activity against human NCI/ADR-RES cells after 48 hrs by sulforhodamine B assay; conditions: for TGI: read-out: pTGI (converted); summary of the method: as §1
SK-MEL-5 = experiment: Antiproliferative activity against human SK-MEL-5 cells after 48 hrs by sulforhodamine B assay; conditions: SK-MEL-5, 48 h; for TGI: read-out: pTGI (converted); summary of the method: as §1
SK-MEL-28 = experiment: Antiproliferative activity against human SK-MEL-28 cells after 48 hrs by sulforhodamine B assay; conditions: SK-MEL-28, 48 h; for TGI: read-out: pTGI (converted); summary of the method: as §1
NCI-H226 = experiment: Antiproliferative activity against human NCI-H226 cells after 48 hrs by sulforhodamine B assay; conditions: NCI-H226, 48 h; for TGI: read-out: pTGI (converted); summary of the method: as §1
OVCAR-3 = experiment: Antiproliferative activity against human OVCAR3 cells after 48 hrs by sulforhodamine B assay; conditions: OVCAR-3, 48 h; for TGI: read-out: pTGI (converted); summary of the method: as §1
SN12C = experiment: Antiproliferative activity against human SN12C cells after 48 hrs by sulforhodamine B assay; conditions: for TGI: read-out: pTGI (converted); summary of the method: as §1
KM12 = experiment: Antiproliferative activity against human KM12 cells after 48 hrs by sulforhodamine B assay; conditions: KM12, 48 h; for TGI: read-out: pTGI (converted); summary of the method: as §1
HL-60 = experiment: Antiproliferative activity against human HL60 (TB) cells after 48 hrs by sulforhodamine B assay; conditions: HL-60, 48 h; for CC50: read-out: pLC50 (the source's name) (converted); for TGI: read-out: pTGI (converted)
Summary of the method: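 NCI 60-cell panel protocol: cells in RPMI 1640 with 5% FBS and 2 mM L-glutamine, plated 24 h at 37 °C/5% CO2 before dosing. Compounds dissolved in DMSO and tested at five concentrations (10-fold or ½ log serial dilutions) for 48 h. Suspension cells fixed with 80% TCA (final 16%), SRB stained, absorbance at 515 nm. GI50 derived from time-zero-corrected growth.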

DU-145 = experiment: Antiproliferative activity against human DU145 cells after 48 hrs by sulforhodamine B assay; conditions: DU-145, 48 h; for TGI: read-out: pTGI (converted); summary of the method: as §1
U-251 = experiment: Antiproliferative activity against human U251 cells after 48 hrs by sulforhodamine B assay; conditions: U-251, 48 h; for TGI: read-out: pTGI (converted)
Summary of the method: (§2)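 Cells in RPMI 1640 with 5% FBS and 2 mM L-glutamine were seeded at 5000–40,000/well according to doubling time and preincubated 24 h at 37 °C in 5% CO2. Time-zero plates were TCA-fixed when drug was added. Five 10-fold or ½-log dilutions from DMSO stocks were added for 48 h. After SRB staining, A515 was read and GI50 derived from [(Ti−Tz)/(C−Tz)]×100 = 50.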

M14 = experiment: Antiproliferative activity against human M14 cells after 48 hrs by sulforhodamine B assay; conditions: M14, 48 h; for TGI: read-out: pTGI (converted); summary of the method: as §1
HT-29 = experiment: Antiproliferative activity against human HT-29 cells after 48 hrs by sulforhodamine B assay; conditions: HT-29, 48 h; for TGI: read-out: pTGI (converted); summary of the method: as §1
UO-31 = experiment: Antiproliferative activity against human UO31 cells after 48 hrs by sulforhodamine B assay; conditions: UO-31, 48 h; for TGI: read-out: pTGI (converted); summary of the method: as §2
NCI-H460 = experiment: Antiproliferative activity against human NCI-H460 cells after 48 hrs by sulforhodamine B assay; conditions: NCI-H460, 48 h; for TGI: read-out: pTGI (converted); summary of the method: as §1
MOLT-4 = experiment: Antiproliferative activity against human MOLT4 cells after 48 hrs by sulforhodamine B assay; conditions: MOLT-4, 48 h; summary of the method: as §1
NCI-H23 = experiment: Antiproliferative activity against human NCI-H23 cells after 48 hrs by sulforhodamine B assay; conditions: NCI-H23, 48 h; for TGI: read-out: pTGI (converted); summary of the method: as §1
HCT-116 = experiment: Antiproliferative activity against human HCT116 cells after 48 hrs by sulforhodamine B assay; conditions: HCT-116, 48 h; for TGI: read-out: pTGI (converted); summary of the method: as §1
SNB-19 = experiment: Antiproliferative activity against human SNB19 cells after 48 hrs by sulforhodamine B assay; conditions: SNB-19, 48 h; for TGI: read-out: pTGI (converted); summary of the method: as §1
NCI-H522 = experiment: Antiproliferative activity against human NCI-H522 cells after 48 hrs by sulforhodamine B assay; conditions: NCI-H522, 48 h; for TGI: read-out: pTGI (converted); summary of the method: as §1
UACC-257 = experiment: Antiproliferative activity against human UACC257 cells after 48 hrs by sulforhodamine B assay; conditions: UACC-257, 48 h; for TGI: read-out: pTGI (converted); summary of the method: as §2
CCRF-CEM = experiment: Antiproliferative activity against human CCRF-CEM cells after 48 hrs by sulforhodamine B assay; conditions: for TGI: read-out: pTGI (converted); summary of the method: as §1
ACHN = experiment: Antiproliferative activity against human ACHN cells after 48 hrs by sulforhodamine B assay; conditions: for TGI: read-out: pTGI (converted); summary of the method: as §1

## O=C(CCCn1c(=O)c2sc3ncccc3c2n2nnc(-c3ccccc3)c12)NCCc1c[nH]cn1
MDA-MB-435
  GI50: 0.49 µM
  LC50: > 100 µM
  TGI: 20.4 µM
LOX IMVI
  GI50: 12.3 µM
  CC50: 57.5 µM
  TGI: 26.3 µM
NCI-H322M
  GI50: 14.8 µM
  LC50: 89.1 µM
  TGI: 36.3 µM
Malme-3M
  GI50: 18.2 µM
  LC50: 75.9 µM
  TGI: 37.2 µM
SF-295
  GI50: 1.74 µM
  LC50: 53.7 µM
  TGI: 16.2 µM
NCI/ADR-RES
  GI50: 33.9 µM
  LC50: > 100 µM
  TGI: > 100 µM
SK-MEL-5
  GI50: 16.2 µM
  LC50: > 100 µM
  TGI: > 100 µM
SK-MEL-28
  GI50: 17 µM
  LC50: 72.4 µM
  TGI: 34.7 µM
NCI-H226
  GI50: 11.7 µM
  LC50: 74.1 µM
  TGI: 29.5 µM
OVCAR-3
  GI50: 11 µM
  LC50: 50.1 µM
  TGI: 23.4 µM
SN12C
  GI50: 0.331 µM
  LC50: 41.7 µM
  TGI: 13.5 µM
KM12
  GI50: 1.91 µM
  LC50: 83.2 µM
  TGI: 24 µM
HL-60
  GI50: 1.41 µM
  CC50: 50.1 µM
  TGI: 4.79 µM
DU-145
  GI50: 2.75 µM
  LC50: 61.7 µM
  TGI: 19.5 µM
U-251
  GI50: 1.29 µM
  LC50: 45.7 µM
  TGI: 14.8 µM
M14
  GI50: 3.47 µM
  LC50: 50.1 µM
  TGI: 19.5 µM
HT-29
  GI50: 3.89 µM
  LC50: > 100 µM
  TGI: 55 µM
UO-31
  GI50: 11.7 µM
  LC50: 60.3 µM
  TGI: 26.9 µM
NCI-H460
  GI50: 3.63 µM
  LC50: 42.7 µM
  TGI: 13.2 µM
MOLT-4
  GI50: 2.24 µM
  LC50: > 100 µM
MOLT-4; read-out: pTGI (converted)
  TGI: 24 µM
NCI-H23
  GI50: 14.5 µM
  LC50: 70.8 µM
  TGI: 32.4 µM
HCT-116
  GI50: 0.38 µM
  LC50: 38.9 µM
  TGI: 10 µM
SNB-19
  GI50: 10.7 µM
  LC50: > 100 µM
  TGI: 33.9 µM
NCI-H522
  GI50: 2.95 µM
  LC50: 60.3 µM
  TGI: 22.9 µM
UACC-257
  GI50: 18.2 µM
  LC50: 69.2 µM
  TGI: 35.5 µM
CCRF-CEM
  GI50: 0.224 µM
  LC50: > 100 µM
  TGI: 4.47 µM
ACHN
  GI50: 15.5 µM
  LC50 (50% lethal concentration): 63.1 µM
  TGI: 30.9 µM

## O=C(CCCn1c(=O)c2sc3ccccc3c2n2nnc(-c3ccccc3)c12)NCCc1c[nH]cn1
MDA-MB-435
  GI50: 1.48 µM
  LC50: 6.31 µM
  TGI: 3.09 µM
LOX IMVI
  GI50: 1.58 µM
  CC50: 5.37 µM
  TGI: 2.95 µM
NCI-H322M
  GI50: 2.24 µM
  LC50: 21.4 µM
  TGI: 5.5 µM
Malme-3M
  GI50: 2.51 µM
  LC50: > 100 µM
  TGI: 5.5 µM
SF-295
  GI50: 1.7 µM
  TGI: 3.63 µM
NCI/ADR-RES
  GI50: 3.24 µM
  LC50: > 100 µM
  TGI: > 100 µM
SK-MEL-5
  GI50: 1.91 µM
  LC50: 8.91 µM
  TGI: 4.07 µM
SK-MEL-28
  GI50: 1.74 µM
  LC50: 5.89 µM
  TGI: 3.24 µM
NCI-H226
  GI50: 18.6 µM
  LC50: 75.9 µM
  TGI: 38 µM
OVCAR-3
  GI50: 1.51 µM
  LC50: 6.61 µM
  TGI: 3.16 µM
SN12C
  GI50: 0.269 µM
  LC50: 5.13 µM
  TGI: 1.86 µM
KM12
  GI50: 1.15 µM
  TGI: 2.82 µM
HL-60
  GI50: 1.41 µM
  CC50: > 100 µM
  TGI: 6.31 µM
DU-145
  GI50: 1.55 µM
  LC50: 5.75 µM
  TGI: 2.95 µM
U-251
  GI50: 1.05 µM
  LC50: 4.68 µM
  TGI: 2.24 µM
M14
  GI50: 1.7 µM
  TGI: 3.8 µM
HT-29
  GI50: 1.35 µM
  LC50: 7.41 µM
  TGI: 3.16 µM
UO-31
  GI50: 1.91 µM
  TGI: 3.72 µM
NCI-H460
  GI50: 1.86 µM
  LC50: 7.76 µM
  TGI: 3.8 µM
MOLT-4
  GI50: 1.17 µM
NCI-H23
  GI50: 2.95 µM
  LC50: > 100 µM
  TGI: 11.7 µM
HCT-116
  GI50: 0.339 µM
  LC50: > 100 µM
  TGI: 1.66 µM
SNB-19
  GI50: 1.7 µM
  LC50: > 100 µM
  TGI: 5.01 µM
NCI-H522
  GI50: 1.05 µM
  LC50: 81.3 µM
  TGI: 11.7 µM
UACC-257
  GI50: 2.04 µM
  LC50: > 100 µM
  TGI: 4.57 µM
CCRF-CEM
  LC50: > 100 µM
  TGI: > 100 µM
ACHN
  GI50: 1.66 µM
  LC50 (50% lethal concentration): 5.5 µM
  TGI: 3.02 µM
